Assays:
[1] = target: Prostacyclin receptor (Homo sapiens) (UniProt P43119); assay: Inhibition of human IP (PGI2) receptor at 10 uM relative to control
Homo sapiens [2] = species on record: Homo sapiens; assay: Inhibition of human UT at 10 uM relative to control
[3] = target: Glucocorticoid receptor (Homo sapiens) (UniProt P04150); assay: Inhibition of human GR at 10 uM relative to control
[4] = target: Histone-lysine N-methyltransferase SETD7 (Homo sapiens) (UniProt Q8WTS6); conditions: HEK293, dose 10.0 µM
[5] = Inhibition of SETD7 D256A mutant (unknown origin) using biotinylated H3 (1-25) peptide as substrate incubated for 1 hrs in presence of 3H-SAM by radioactivity based assay; set-up: species or system Homo sapiens
Method in brief: (§1)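 Scintillation proximity assay on recombinant E. coli-expressed human SETD7(1–366) mutant forms. Read-out was incorporation of the ³H-methyl group from ³H-SAM into histone H3(1–25) peptide, with 2 µM SAM, 2 µM H3(1–25) and 2 nM enzyme. IC50 is given as the mean ± SD of triplicate runs.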

[6] = target: Muscarinic acetylcholine receptor M3 (Homo sapiens) (UniProt P20309); assay: Inhibition of human M3 receptor at 10 uM relative to control
[7] = target: Melatonin receptor type 1A (Homo sapiens) (UniProt P48039); assay: Inhibition of human MT1 at 10 uM relative to control
Homo sapiens [8] = species on record: Homo sapiens; assay: Inhibition of Na+/K+ ATPase (unknown origin) at 10 uM relative to control
[9] = target: Glutamate receptor ionotropic AMPA (Homo sapiens) (UniProt P48058+P42263+P42262+P42261); assay: Inhibition of human AMPA receptor at 10 uM relative to control; format: protein-complex assay
[10] = target: 5-hydroxytryptamine receptor 4 (Homo sapiens) (UniProt Q13639); assay: Inhibition of human 5-HT4e receptor at 10 uM relative to control
[11] = target: Neuropeptide Y receptor type 1 (Homo sapiens) (UniProt P25929); assay: Inhibition of human Y1 receptor at 10 uM relative to control
Motilin receptor = Motilin receptor (Homo sapiens, UniProt O43193); assay: Inhibition of human motilin receptor
[12] = target: cGMP-specific 3',5'-cyclic phosphodiesterase (Homo sapiens) (UniProt O76074); assay: Inhibition of human PDE5 at 10 uM relative to control
[13] = target: Cannabinoid receptor 1 (Homo sapiens) (UniProt P21554); assay: Inhibition of human CB1 receptor at 10 uM relative to control
[14] = target: T1, Histone-lysine N-methyltransferase SETD7 (Homo sapiens, UniProt Q8WTS6); assay: Inhibition of full length human SETD7 (1 to 366 residues) expressed in Escherichia coli BL21 (DE3) V2R-pRARE assessed as apparent inhibition constant using biotinylated H3 (1-25) peptide as substrate incubated for 1 hrs in presence of 3H-SAM by morrison equation; conditions: read-out: Ki(app)
T1 sequence (Q8WTS6 whole entry): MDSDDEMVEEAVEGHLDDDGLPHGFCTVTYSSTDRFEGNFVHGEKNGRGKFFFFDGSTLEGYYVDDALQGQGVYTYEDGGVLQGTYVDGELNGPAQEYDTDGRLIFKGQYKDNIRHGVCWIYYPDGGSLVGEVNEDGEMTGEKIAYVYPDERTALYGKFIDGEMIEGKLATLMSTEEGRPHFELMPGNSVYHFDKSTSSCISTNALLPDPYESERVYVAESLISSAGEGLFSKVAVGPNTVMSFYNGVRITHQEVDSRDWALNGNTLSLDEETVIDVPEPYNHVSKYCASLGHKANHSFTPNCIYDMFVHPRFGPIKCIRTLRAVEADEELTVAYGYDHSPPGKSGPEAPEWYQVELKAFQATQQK

[15] = target: 5-hydroxytryptamine receptor 2A (Homo sapiens) (UniProt P28223); assay: Inhibition of human 5-HT2A receptor at 10 uM relative to control
[16] = target: Neprilysin (Homo sapiens) (UniProt P08473); assay: Inhibition of human neutral endopeptidase at 10 uM relative to control
[17] = Inhibition of SETD7 V274E mutant (unknown origin) using biotinylated H3 (1-25) peptide as substrate incubated for 1 hrs in presence of 3H-SAM by radioactivity based assay; set-up: species or system Homo sapiens; method in brief: as §1
[18] = target: Angiotensin-converting enzyme 2 (Homo sapiens) (UniProt Q9BYF1); assay: Inhibition of human ACE-2 at 10 uM relative to control
[19] = target: Vasoactive intestinal polypeptide receptor 1 (Homo sapiens) (UniProt P32241); assay: Inhibition of human VPAC1 at 10 uM relative to control
[20] = target: Matrix metalloproteinase-9 (Homo sapiens) (UniProt P14780); assay: Inhibition of human MMP-9 at 10 uM relative to control
Homo sapiens [21] = species on record: Homo sapiens; assay: Inhibition of central BZD receptor (unknown origin) at 10 uM relative to control
[22] = target: Beta-1 adrenergic receptor (Homo sapiens) (UniProt P08588); assay: Inhibition of human beta 1 receptor at 10 uM relative to control
[23] = target: 5-hydroxytryptamine receptor 1D (Homo sapiens) (UniProt P28221); assay: Inhibition of 5-HT1D receptor (unknown origin) at 10 uM relative to control
[24] = target: D(2) dopamine receptor (Homo sapiens) (UniProt P14416); assay: Inhibition of human D2S receptor at 10 uM relative to control
Homo sapiens [25] = species on record: Homo sapiens; assay: Inhibition of human TNF-alpha at 10 uM relative to control
[26] = target: Human immunodeficiency virus type 1 protease (Human immunodeficiency virus 1) (UniProt Q72874); assay: Inhibition of HIV-1 protease at 10 uM relative to control
U2OS = assay: Cytotoxicity against human U2OS cells assessed as reduction in cell viability at <50 uM by alamar blue assay; format: toxicity, cell-based
Homo sapiens [27] = species on record: Homo sapiens; assay: Inhibition of human sigma receptor at 10 uM relative to control
[28] = target: B2 bradykinin receptor (Homo sapiens) (UniProt P30411); assay: Inhibition of human B2 receptor at 10 uM relative to control
[29] = target: Bombesin receptor subtype-3 (Homo sapiens) (UniProt P32247); assay: Inhibition of human BB3 receptor at 10 uM relative to control
[30] = target: Calcium/calmodulin-dependent protein kinase type II subunit alpha (Homo sapiens) (UniProt Q9UQM7); assay: Inhibition of human CaMK2alpha at 10 uM relative to control
[31] = target: Melanocortin receptor 3 (Homo sapiens) (UniProt P41968); assay: Inhibition of human MC3 receptor at 10 uM relative to control
[32] = target: Acetylcholinesterase (Homo sapiens) (UniProt P22303); assay: Inhibition of human acetylcholinesterase at 10 uM relative to control
[33] = target: Mitogen-activated protein kinase 1 (Homo sapiens) (UniProt P28482); assay: Inhibition of human ERK2 (P42mapk) at 10 uM relative to control
[34] = target: Alpha-2C adrenergic receptor (Homo sapiens) (UniProt P18825); assay: Inhibition of human alpha 2C receptor at 10 uM relative to control
Homo sapiens [35] = species on record: Homo sapiens; assay: Inhibition of strychnine-insensitive glycine receptor (unknown origin) at 10 uM relative to control

Matrix metalloproteinase-9 (Homo sapiens), sequence (P14780 whole entry): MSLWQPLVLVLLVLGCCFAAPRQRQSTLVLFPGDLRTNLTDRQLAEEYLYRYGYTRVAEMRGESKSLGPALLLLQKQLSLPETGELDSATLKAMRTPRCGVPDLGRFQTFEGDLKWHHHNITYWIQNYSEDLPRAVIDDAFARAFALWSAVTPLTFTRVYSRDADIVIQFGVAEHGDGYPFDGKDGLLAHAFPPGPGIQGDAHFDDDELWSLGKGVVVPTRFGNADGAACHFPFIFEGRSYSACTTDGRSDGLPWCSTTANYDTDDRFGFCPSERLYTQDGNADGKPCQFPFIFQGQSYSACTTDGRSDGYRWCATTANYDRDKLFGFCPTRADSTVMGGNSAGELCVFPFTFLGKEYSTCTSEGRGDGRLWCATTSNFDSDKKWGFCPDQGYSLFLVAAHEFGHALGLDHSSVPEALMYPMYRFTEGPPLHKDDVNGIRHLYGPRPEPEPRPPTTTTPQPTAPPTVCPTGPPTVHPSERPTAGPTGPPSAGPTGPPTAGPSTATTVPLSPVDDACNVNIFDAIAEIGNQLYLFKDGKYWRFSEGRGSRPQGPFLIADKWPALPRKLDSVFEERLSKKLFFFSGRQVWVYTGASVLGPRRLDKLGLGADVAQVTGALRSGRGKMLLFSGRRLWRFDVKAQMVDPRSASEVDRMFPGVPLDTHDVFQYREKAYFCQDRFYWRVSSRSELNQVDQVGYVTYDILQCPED
Melanocortin receptor 3 (Homo sapiens), sequence (P41968 whole entry): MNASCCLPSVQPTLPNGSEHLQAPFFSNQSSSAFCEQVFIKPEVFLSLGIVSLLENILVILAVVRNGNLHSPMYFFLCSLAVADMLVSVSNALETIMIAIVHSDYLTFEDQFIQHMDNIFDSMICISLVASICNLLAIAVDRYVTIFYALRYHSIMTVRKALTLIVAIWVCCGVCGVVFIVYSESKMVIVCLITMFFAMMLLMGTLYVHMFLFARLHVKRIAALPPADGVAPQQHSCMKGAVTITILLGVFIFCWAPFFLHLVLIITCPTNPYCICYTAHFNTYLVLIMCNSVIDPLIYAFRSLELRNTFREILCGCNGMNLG
Acetylcholinesterase (Homo sapiens), sequence (P22303 whole entry): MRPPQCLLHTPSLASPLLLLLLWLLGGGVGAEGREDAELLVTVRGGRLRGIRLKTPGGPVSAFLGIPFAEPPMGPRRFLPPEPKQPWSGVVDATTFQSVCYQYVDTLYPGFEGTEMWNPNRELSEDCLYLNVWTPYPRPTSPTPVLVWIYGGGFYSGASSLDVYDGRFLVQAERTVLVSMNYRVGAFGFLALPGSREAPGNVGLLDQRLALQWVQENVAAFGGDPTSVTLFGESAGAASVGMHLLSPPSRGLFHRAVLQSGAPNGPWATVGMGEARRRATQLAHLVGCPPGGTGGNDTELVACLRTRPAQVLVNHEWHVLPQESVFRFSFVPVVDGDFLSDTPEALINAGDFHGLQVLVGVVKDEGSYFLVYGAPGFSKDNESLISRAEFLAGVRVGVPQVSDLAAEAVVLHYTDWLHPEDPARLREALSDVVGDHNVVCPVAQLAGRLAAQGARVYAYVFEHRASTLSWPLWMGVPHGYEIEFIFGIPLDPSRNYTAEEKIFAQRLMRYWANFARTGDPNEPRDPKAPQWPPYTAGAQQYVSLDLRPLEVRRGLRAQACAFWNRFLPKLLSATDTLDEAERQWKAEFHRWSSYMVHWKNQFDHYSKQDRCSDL
Cannabinoid receptor 1 (Homo sapiens), sequence (P21554 whole entry, the tested form may be a part): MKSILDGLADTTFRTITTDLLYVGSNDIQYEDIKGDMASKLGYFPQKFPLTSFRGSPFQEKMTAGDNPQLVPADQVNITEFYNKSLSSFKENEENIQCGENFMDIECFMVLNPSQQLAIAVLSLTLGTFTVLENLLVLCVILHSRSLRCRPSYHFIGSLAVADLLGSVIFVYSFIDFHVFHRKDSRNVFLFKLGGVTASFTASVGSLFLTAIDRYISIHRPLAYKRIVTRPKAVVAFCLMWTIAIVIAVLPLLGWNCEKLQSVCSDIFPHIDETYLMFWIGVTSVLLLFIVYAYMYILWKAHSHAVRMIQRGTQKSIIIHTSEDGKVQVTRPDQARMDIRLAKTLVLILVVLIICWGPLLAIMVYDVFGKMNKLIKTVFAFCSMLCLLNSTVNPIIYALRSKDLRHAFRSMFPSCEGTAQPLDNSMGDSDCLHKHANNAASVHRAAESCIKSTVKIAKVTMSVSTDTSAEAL
D(2) dopamine receptor (Homo sapiens), sequence (P14416 whole entry): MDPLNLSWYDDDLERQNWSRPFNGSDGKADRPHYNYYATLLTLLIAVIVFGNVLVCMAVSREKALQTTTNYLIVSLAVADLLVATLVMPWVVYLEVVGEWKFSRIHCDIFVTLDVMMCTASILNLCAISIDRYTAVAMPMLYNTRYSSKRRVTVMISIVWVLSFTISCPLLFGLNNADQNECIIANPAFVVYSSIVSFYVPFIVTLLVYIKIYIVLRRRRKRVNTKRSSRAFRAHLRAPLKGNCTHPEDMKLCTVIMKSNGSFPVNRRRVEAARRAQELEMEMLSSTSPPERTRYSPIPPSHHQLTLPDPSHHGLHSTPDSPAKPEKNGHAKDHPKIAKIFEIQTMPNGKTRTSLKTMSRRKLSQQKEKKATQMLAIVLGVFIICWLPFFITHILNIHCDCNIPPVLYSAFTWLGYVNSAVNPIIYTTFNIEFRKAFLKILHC
Glucocorticoid receptor (Homo sapiens), sequence (P04150 whole entry): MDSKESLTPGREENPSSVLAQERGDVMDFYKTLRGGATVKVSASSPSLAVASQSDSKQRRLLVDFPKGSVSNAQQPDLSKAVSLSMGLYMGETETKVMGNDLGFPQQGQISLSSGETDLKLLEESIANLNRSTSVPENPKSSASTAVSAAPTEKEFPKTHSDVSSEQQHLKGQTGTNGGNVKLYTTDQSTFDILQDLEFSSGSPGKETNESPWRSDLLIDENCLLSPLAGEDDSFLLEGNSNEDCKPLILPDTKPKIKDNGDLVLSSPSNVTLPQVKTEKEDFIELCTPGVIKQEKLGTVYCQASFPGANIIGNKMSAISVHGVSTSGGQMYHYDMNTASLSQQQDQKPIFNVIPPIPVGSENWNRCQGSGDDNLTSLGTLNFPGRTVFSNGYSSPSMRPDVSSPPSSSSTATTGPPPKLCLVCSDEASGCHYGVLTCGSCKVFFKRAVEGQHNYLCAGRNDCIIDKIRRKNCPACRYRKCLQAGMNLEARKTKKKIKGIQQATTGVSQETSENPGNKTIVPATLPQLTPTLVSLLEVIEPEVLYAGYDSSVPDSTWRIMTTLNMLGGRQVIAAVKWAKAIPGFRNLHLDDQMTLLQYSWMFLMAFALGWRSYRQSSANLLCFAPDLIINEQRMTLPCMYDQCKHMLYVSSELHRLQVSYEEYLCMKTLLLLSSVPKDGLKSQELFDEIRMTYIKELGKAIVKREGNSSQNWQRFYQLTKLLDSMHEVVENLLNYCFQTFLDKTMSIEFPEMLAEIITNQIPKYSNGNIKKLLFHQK
Angiotensin-converting enzyme 2 (Homo sapiens), sequence (Q9BYF1 18-805 limits assumed): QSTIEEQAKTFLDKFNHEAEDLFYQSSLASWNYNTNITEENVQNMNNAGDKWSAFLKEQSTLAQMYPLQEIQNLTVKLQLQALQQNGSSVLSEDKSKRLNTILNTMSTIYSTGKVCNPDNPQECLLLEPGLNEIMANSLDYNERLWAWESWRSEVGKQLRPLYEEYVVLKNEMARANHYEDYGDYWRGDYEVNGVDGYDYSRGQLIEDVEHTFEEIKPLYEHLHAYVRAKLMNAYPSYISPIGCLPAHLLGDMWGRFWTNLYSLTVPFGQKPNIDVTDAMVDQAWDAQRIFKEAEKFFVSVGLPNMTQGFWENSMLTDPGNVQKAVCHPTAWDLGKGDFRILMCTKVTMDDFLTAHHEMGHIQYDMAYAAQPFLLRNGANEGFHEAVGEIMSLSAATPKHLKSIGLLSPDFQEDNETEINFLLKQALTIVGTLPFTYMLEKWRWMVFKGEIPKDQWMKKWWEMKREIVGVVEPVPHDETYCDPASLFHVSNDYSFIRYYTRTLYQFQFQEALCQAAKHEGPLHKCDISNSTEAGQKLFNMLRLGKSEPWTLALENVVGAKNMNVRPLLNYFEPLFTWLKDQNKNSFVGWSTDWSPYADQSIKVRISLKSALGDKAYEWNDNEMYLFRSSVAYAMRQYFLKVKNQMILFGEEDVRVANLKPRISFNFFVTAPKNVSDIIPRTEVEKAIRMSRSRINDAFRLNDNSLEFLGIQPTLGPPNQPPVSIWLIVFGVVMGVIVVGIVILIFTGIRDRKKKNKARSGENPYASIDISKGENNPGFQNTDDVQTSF
Bombesin receptor subtype-3 (Homo sapiens), sequence (P32247 whole entry): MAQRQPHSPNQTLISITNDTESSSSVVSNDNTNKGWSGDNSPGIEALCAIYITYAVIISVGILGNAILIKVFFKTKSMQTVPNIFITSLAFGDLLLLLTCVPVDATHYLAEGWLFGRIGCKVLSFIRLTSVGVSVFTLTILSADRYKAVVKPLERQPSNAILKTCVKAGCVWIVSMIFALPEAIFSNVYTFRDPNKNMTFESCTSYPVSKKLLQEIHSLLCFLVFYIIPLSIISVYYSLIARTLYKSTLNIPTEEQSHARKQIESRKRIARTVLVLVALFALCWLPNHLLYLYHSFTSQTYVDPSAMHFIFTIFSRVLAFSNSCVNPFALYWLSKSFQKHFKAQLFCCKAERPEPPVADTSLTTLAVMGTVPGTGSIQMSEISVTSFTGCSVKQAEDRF
Vasoactive intestinal polypeptide receptor 1 (Homo sapiens), sequence (P32241 whole entry): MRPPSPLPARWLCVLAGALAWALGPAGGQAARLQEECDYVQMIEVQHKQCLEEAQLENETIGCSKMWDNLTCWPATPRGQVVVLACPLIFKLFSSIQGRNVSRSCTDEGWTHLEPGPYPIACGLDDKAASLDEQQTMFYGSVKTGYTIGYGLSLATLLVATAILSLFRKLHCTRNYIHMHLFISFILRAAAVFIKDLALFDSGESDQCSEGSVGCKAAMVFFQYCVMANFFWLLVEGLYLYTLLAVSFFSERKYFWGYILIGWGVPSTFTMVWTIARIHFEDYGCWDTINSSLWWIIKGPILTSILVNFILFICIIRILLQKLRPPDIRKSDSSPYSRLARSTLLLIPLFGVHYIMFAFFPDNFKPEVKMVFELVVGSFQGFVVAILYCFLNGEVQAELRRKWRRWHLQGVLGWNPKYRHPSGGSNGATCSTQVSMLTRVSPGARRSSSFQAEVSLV

O=C([C@@H](Cc1cccc(C(F)(F)F)c1)NS(=O)(=O)c1cc(F)c2c(c1)CCNC2)N1CCCC1
inhibition [1]: -7%
inhibition (Homo sapiens [2]): 38%
inhibition [3]: 5%
deltaT [4]: 4 °C
IC50 [5]: 1.2 µM
inhibition [6]: 37%
inhibition [7]: 7%
inhibition (Homo sapiens [8]): 5%
inhibition [9]: 2%
inhibition [10]: -4%
inhibition [11]: -8%
IC50 (Motilin receptor): 7.2 µM
inhibition [12]: 1%
inhibition [13]: 25%
Ki [14]: 0.00033 µM
inhibition [15]: 3%
inhibition [16]: -6%
IC50 [17]: 10.8 µM
inhibition [18]: 4%
inhibition [19]: -8%
inhibition [20]: -9%
inhibition (Homo sapiens [21]): 11%
inhibition [22]: -6%
inhibition [23]: 10%
inhibition [24]: 39%
inhibition (Homo sapiens [25]): -4%
inhibition [26]: -4%
Activity (U2OS): Non-Toxic
inhibition (Homo sapiens [27]): 49%
inhibition [28]: 0%
inhibition [29]: 61%
inhibition [30]: 6%
inhibition [31]: 7%
inhibition [32]: 0%
inhibition [33]: 5%
inhibition [34]: 10%
inhibition (Homo sapiens [35]): -1%

Source: ChEMBL document CHEMBL5705898 (Proc Natl Acad Sci U S A, 2014)
